# Published values of several laboratories.
# Each line is one published result; the experiments were not run side by side.
# Mc1r: Melanocyte-stimulating hormone receptor (Mc1r, Mus musculus, UniProt Q01727)
# PSMB8: Proteasome subunit beta type-8 (PSMB8, Homo sapiens, UniProt P28062)
# GCGR: Glucagon receptor (GCGR, Homo sapiens, UniProt P47871)
target,effect on,mode,method,notes,quantity,result,SMILES
Mc1r,reporter gene,agonist,,,EC50,7.86 µM,N=C(N)NCCC[C@H](NC(=O)[C@H](CC(=O)O)NC(=O)[C@H](Cc1c[nH]c2ccccc12)NC(=O)[C@H](CCCNC(=N)N)NC(=O)[C@H](Cc1ccccc1)NC(=O)[C@H](Cc1c[nH]cn1)NC(=O)CN)C(=O)N[C@@H](Cc1ccccc1)C(=O)NCC(=O)O
PSMB8,enzyme activity,inhibitor,,lysate,IC50,> 10 µM,Cc1ncc(C(=O)N[C@@H](CC(C)C)C(=O)N[C@@H](CC2CCCC3CCCCC32)C(=O)N[C@H](/C=C/S(C)(=O)=O)Cc2ccc(CN)cc2)s1 (some centres unmarked)
"Dual specificity tyrosine-phosphorylation-regulated kinase 1B (DYRK1B, Homo sapiens, UniProt Q9Y463)",enzyme activity,inhibitor,,,IC50,0.238 µM,CN1CCN(c2ccc(Nc3ncc4cc(C#N)c(=O)n(C5CCCC5)c4n3)cc2)CC1
"Dual specificity tyrosine-phosphorylation-regulated kinase 1A (DYRK1A, Homo sapiens, UniProt Q13627)",enzyme activity,inhibitor,,,IC50,> 10 µM,CCOc1ccc2c(-c3cc(C)nc(Nc4cc(OC)cc(C(F)(F)F)c4)n3)cnn2n1
Mc1r,reporter gene,agonist,,,EC50,1.59 µM,CSCC[C@H](N)C(=O)NCC(=O)N[C@@H](Cc1c[nH]cn1)C(=O)N[C@@H](Cc1ccccc1)C(=O)N[C@@H](CCCNC(=N)N)C(=O)N[C@@H](Cc1c[nH]c2ccccc12)C(=O)N[C@@H](CC(=O)O)C(=O)N[C@@H](CCCNC(=N)N)C(=O)N[C@@H](Cc1ccccc1)C(=O)NCC(=O)O
PSMB8,enzyme activity,inhibitor,,lysate,IC50,> 10 µM,Cc1ncc(C(=O)N[C@@H](CC(C)C)C(=O)N[C@@H](CC(C)C)C(=O)N[C@H](/C=C/S(C)(=O)=O)Cc2ccc(CN)cc2)s1
Mc1r,reporter gene,agonist,,,EC50,> 100 µM,N=C(N)NCCC[C@H](N)C(=O)N[C@@H](Cc1ccccc1)C(=O)NCC(=O)O
Mc1r,reporter gene,agonist,,,EC50,> 100 µM,C[C@@H]1NC(=O)[C@H](CCCNC(=N)N)NC(=O)[C@H](Cc2ccccc2)NC(=O)[C@H](Cc2ccccc2)NC(=O)[C@H](CCCNC(=N)N)NC(=O)[C@@H]2CCCN2C(=O)[C@H]2CCCN2C(=O)[C@H](Cc2ccccc2)NC1=O
"Cellular retinoic acid-binding protein 2 (CRABP2, Homo sapiens, UniProt P29373, L122E/R112L/R133K)",binding,,fluorescence,,Kd,0.00136 µM,CC1=C(/C=C/C(C)=C/C=C/C(C)=C/C=O)C(C)(C)CCC1
Mc1r,reporter gene,agonist,,,EC50,> 100 µM,N=C(N)NCCC[C@H](NC(=O)[C@H](CC(=O)O)NC(=O)[C@@H](N)Cc1c[nH]c2ccccc12)C(=O)N[C@@H](Cc1ccccc1)C(=O)NCC(=O)O
PSMB8,enzyme activity,inhibitor,,lysate,IC50,> 10 µM,Cc1ncc(C(=O)N[C@@H](CC2CCCCC2)C(=O)N[C@@H](CC2CCCCC2)C(=O)N[C@H](/C=C/S(C)(=O)=O)Cc2ccc(CN)cc2)s1
GCGR,cAMP,agonist,,,EC50,> 20 µM,N#Cc1ccc(COc2cccc(C3CCN(Cc4nc5ccc(C(=O)O)cc5n4C[C@@H]4CCO4)CC3)n2)c(F)c1
PSMB8,enzyme activity,inhibitor,,lysate,IC50,3.98 µM,Cc1ncc(C(=O)N[C@@H](CC(C)C)C(=O)N[C@@H](CCC2CCCCC2)C(=O)N[C@H](/C=C/S(C)(=O)=O)Cc2ccc(CN)cc2)s1
GCGR,reporter gene,agonist,luciferase,,EC50,> 1 µM,CC[C@H](C)[C@H](NC(=O)[C@H](CO)NC(=O)[C@H](Cc1ccc(O)cc1)NC(=O)[C@H](CC(=O)O)NC(=O)[C@H](CO)NC(=O)[C@@H](NC(=O)[C@H](Cc1ccccc1)NC(=O)[C@@H](NC(=O)CNC(=O)[C@H](CCC(=O)O)NC(=O)[C@H](C)NC(=O)[C@@H](N)Cc1ccc(O)cc1)[C@@H](C)O)[C@@H](C)CC)C(=O)N[C@@H](C)C(=O)N[C@@H](CCSC)C(=O)N[C@@H](CC(=O)O)C(=O)N[C@@H](CCCCN)C(=O)N[C@H](C(=O)N[C@@H](Cc1c[nH]cn1)C(=O)N[C@@H](CCC(N)=O)C(=O)N[C@@H](CCC(N)=O)C(=O)N[C@@H](CC(=O)O)C(=O)N[C@@H](Cc1ccccc1)C(=O)N[C@H](C(=O)N[C@@H](CC(N)=O)C(=O)N[C@@H](Cc1c[nH]c2ccccc12)C(=O)N[C@@H](CC(C)C)C(=O)N[C@@H](CC(C)C)C(=O)N[C@@H](C)C(=O)N[C@@H](CCC(N)=O)C(=O)N[C@@H](CCCCN)C(=O)NCC(=O)N[C@@H](CCCCN)C(=O)N[C@@H](CCCCN)C(=O)N[C@@H](CC(N)=O)C(=O)N[C@@H](CC(=O)O)C(=O)N[C@@H](Cc1c[nH]c2ccccc12)C(=O)N[C@@H](CCCCN)C(=O)N[C@@H](Cc1c[nH]cn1)C(=O)N[C@@H](CC(N)=O)C(=O)N[C@H](C(=O)N[C@H](C(=O)N[C@@H](CCC(N)=O)C(=O)O)[C@@H](C)O)[C@@H](C)CC)C(C)C)[C@@H](C)CC
